Test results reported in ChEMBL document CHEMBL1123255, “Synthesis of Pro-Leu-Gly-NH2 analogues modified at the prolyl residue and evaluation of their effects on the receptor binding activity of the central dopamine receptor agonist, ADTN” (J Med Chem, 1986).
Square brackets hold non-standard residues; d marks the D form. Peptide text beside a SMILES is read from it. pGlu = O=C1CC[C@@H](C(=O)O)N1; Pip = O=C(O)[C@@H]1CCCCN1; Thz = O=C(O)[C@@H]1CSCN1; Aze = O=C(O)[C@@H]1CCN1

Assays:
Assay type in all cases: protein assay
[1] = biological target: T1, Dopamine receptor (Bos taurus) (UniProt Q95136+P20288); assay: Compound was tested for enhancement of the binding of [3H]ADTN to dopamine receptors at concentration of 100 nM
How it was run: (§1)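 Bovine caudate homogenized in 50 mM Tris-HCl pH 7.7, centrifuged twice at 40000g, resuspended in 50 mM Tris pH 7.1 with 0.1% ascorbate, 120 mM NaCl, 5 mM KCl, 2 mM CaCl2, 10 μM pargyline. 0.4-0.6 mg protein, 8 nM [3H]ADTN, peptide at 1, 10 or 100 nM; 10 min, 37 °C, triplicate; GF/B filtration, scintillation counting. Specific binding defined with 1 μM (d)-butaclamol; % enhancement over no-drug basal.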

[2] = biological target: T1, Dopamine receptor (Bos taurus); assay: Compound was tested for enhancement of the binding of [3H]ADTN to dopamine receptors at concentration of 1 nM; how it was run: as §1
[3] = biological target: T1, Dopamine receptor (Bos taurus); assay: Compound was tested for enhancement of the binding of [3H]-ADTN to dopamine receptors at concentration of 10 nM; how it was run: as §1

Row | SMILES | Enhancement [1] | Enhancement [2] | Enhancement [3]
1 | CC(C)C[C@H](NC(=O)[C@@H]1CCCN1)C(=O)NCC(N)=O (stereo in doubt; 1) | 46.2% | 16% | 28%
2 | CC(C)C[C@H](NC(=O)[C@@H]1CSCN1)C(=O)NCC(N)=O (H-[Thz]-Leu-Gly-NH2) | 9.5% | 7% | 8.5%
3 | CC(C)C[C@H](NC(=O)[C@@H]1CCC(=O)N1)C(=O)NCC(N)=O ([pGlu]-Leu-Gly-NH2) | 36.4% | 13.5% | 26.5%
4 | CC(C)C[C@H](NC(=O)[C@@H]1CCN1)C(=O)NCC(N)=O (H-[Aze]-Leu-Gly-NH2) | 42% | 19% | 40%
5 | CC(C)C[C@H](NC(=O)[C@@H]1CCCCN1)C(=O)NCC(N)=O (H-[Pip]-Leu-Gly-NH2) | 58.7% | 17% | 38.7%
6 | CC(C)C[C@H](NC(=O)[C@@H]1CCCN1)C(=O)NCC(N)=O (stereo in doubt; 2) | 33% | 18% | 25%
7 | CC(C)C[C@H](NC(=O)[C@H]1C=CCN1)C(=O)NCC(N)=O | 14.4% | 9.5% | 13%
8 | CC(C)C[C@H](NC(=O)[C@@H]1C=CCN1)C(=O)NCC(N)=O | 55% | 12.4% | 40%
